Laboratory results published in ChEMBL document CHEMBL3098079, “Discovery of hybrid Hsp90 inhibitors and their anti-neoplastic effects against gefitinib-resistant non-small cell lung cancer (NSCLC)” (2014).
The source made the active and inactive calls. The calls are words filed in the database; no cut-off is given here.

What was measured:
NCI-H1975 [1] = experiment: Antiproliferative activity against gefitinib-resistant human NCI-H1975 cells after 1 to 3 days by MTS assay; assay type: functional
Outline: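 H1975 (gefitinib-resistant NSCLC, T790M/L858R EGFR) cells exposed to compound at a range of concentrations; viability read by MTS assay at 1, 2 and 3 days of treatment. Data given as mean ± SD, n = 4.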

[2] = biological target: Heat shock protein HSP 90-beta (Homo sapiens) (UniProt P08238); experiment: Inhibition of HSP90 in gefitinib-resistant human NCI-H1975 cells assessed as degradation of HER2 after 24 hrs by Western blot method; assay type: cell-based
Outline: (§1)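 Dose-response immunoblotting: H1975 cells incubated 24 h with increasing compound concentrations, then lysates probed by Western blot for Hsp90 clients (EGFR, Her2, Met, Akt), downstream signaling proteins and Hsp70. Geldanamycin (1 μM) positive control; DMSO negative control.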

[3] = biological target: Heat shock protein HSP 90-beta (Homo sapiens) (UniProt P08238); experiment: Inhibition of HSP90 in gefitinib-resistant human NCI-H1975 cells assessed as downregulation of Thr202/Tyr204 phosphorylated ERK1/2 level at 1 to 100 uM after 24 hrs by Western blot method; assay type: cell-based; outline: as §1
[4] = biological target: Heat shock protein HSP 90-beta (Homo sapiens) (UniProt P08238); experiment: Inhibition of HSP90 in gefitinib-resistant human NCI-H1975 cells assessed as degradation of MET at 40 uM after 24 hrs by Western blot method; assay type: cell-based
Outline: (§2)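 H1975 cells treated 24 h with each compound at 40 μM; Hsp90 client proteins and Hsp70 probed by Western blot. Geldanamycin (1 μM) as positive control, DMSO as negative control.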

[5] = biological target: Heat shock protein HSP 90-beta (Homo sapiens) (UniProt P08238); experiment: Inhibition of HSP90 in gefitinib-resistant human NCI-H1975 cells assessed as degradation of MET after 24 hrs by Western blot method; assay type: cell-based; outline: as §1
NCI-H1975 [6] = experiment: Downregulation of ERK1/2 in gefitinib-resistant human NCI-H1975 cells at 1 to 100 uM after 24 hrs by Western blot method; assay type: functional, cell-based; outline: as §1
[7] = biological target: Heat shock protein HSP 90-beta (Homo sapiens) (UniProt P08238); experiment: Inhibition of HSP90 in gefitinib-resistant human NCI-H1975 cells assessed as downregulation of Ser473 phosphorylated AKT level at 1 to 100 uM after 24 hrs by Western blot method; assay type: cell-based; outline: as §1
[8] = biological target: Heat shock protein HSP 90-beta (Homo sapiens) (UniProt P08238); experiment: Inhibition of HSP90 in gefitinib-resistant human NCI-H1975 cells assessed as transcriptional upregulation of Hsp70 at 40 uM after 24 hrs by Western blot method; assay type: cell-based; outline: as §2
[9] = biological target: Heat shock protein HSP 90-beta (Homo sapiens) (UniProt P08238); experiment: Inhibition of HSP90 in gefitinib-resistant human NCI-H1975 cells assessed as degradation of HER2 at 40 uM after 24 hrs by Western blot method; assay type: cell-based; outline: as §2
[10] = biological target: Heat shock protein HSP 90-beta (Homo sapiens) (UniProt P08238); experiment: Inhibition of HSP90 in gefitinib-resistant human NCI-H1975 cells assessed as degradation of EGFR after 24 hrs by Western blot method; assay type: cell-based; outline: as §1
[11] = biological target: Heat shock protein HSP 90-beta (Homo sapiens) (UniProt P08238); experiment: Inhibition of HSP90 in gefitinib-resistant human NCI-H1975 cells assessed as degradation of EGFR at 40 uM after 24 hrs by Western blot method; assay type: cell-based; outline: as §2
[12] = biological target: Heat shock protein HSP 90-beta (Homo sapiens) (UniProt P08238); experiment: Inhibition of HSP90 in gefitinib-resistant human NCI-H1975 cells assessed as transcriptional upregulation of Hsp70 after 24 hrs by Western blot method; assay type: cell-based; outline: as §1
[13] = biological target: Heat shock protein HSP 90-beta (Homo sapiens) (UniProt P08238); experiment: Inhibition of HSP90 in gefitinib-resistant human NCI-H1975 cells assessed as downregulation of Tyr1068 phosphorylated EGFR level at 1 to 100 uM after 24 hrs by Western blot method; assay type: cell-based; outline: as §1
[14] = biological target: Heat shock protein HSP 90-beta (Homo sapiens) (UniProt P08238); experiment: Inhibition of HSP90 in gefitinib-resistant human NCI-H1975 cells assessed as degradation of AKT at 40 uM after 24 hrs by Western blot method; assay type: cell-based; outline: as §2
[15] = biological target: Heat shock protein HSP 90-beta (Homo sapiens) (UniProt P08238); experiment: Inhibition of HSP90 in gefitinib-resistant human NCI-H1975 cells assessed as degradation of AKT after 24 hrs by Western blot method; assay type: cell-based; outline: as §1

Sequence of Heat shock protein HSP 90-beta (Homo sapiens) (P08238 whole entry): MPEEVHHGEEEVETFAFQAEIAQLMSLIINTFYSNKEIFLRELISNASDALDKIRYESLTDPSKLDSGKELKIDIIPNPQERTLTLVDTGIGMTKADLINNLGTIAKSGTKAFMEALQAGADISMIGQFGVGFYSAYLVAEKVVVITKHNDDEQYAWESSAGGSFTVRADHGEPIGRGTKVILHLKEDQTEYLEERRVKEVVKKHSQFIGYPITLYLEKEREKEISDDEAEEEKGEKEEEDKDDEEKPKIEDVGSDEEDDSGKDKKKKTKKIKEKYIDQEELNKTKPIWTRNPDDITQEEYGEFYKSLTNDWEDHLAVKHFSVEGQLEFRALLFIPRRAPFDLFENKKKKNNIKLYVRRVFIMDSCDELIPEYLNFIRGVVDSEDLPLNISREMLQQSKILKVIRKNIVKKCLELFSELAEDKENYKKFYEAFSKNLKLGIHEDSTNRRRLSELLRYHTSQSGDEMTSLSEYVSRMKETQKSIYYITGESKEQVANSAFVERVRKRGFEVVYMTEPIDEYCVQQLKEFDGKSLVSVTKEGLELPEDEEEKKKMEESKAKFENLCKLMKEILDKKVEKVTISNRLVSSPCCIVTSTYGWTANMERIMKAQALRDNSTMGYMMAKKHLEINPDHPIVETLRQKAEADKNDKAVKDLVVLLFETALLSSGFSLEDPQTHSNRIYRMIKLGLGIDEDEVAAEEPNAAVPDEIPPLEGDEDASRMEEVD

Compound `CCCCn1c(Cc2cc(OC)c(OC)c(OC)c2)nc2c(N)ncnc21` has a GI50 (NCI-H1975 [1]) of 50 µM.

In the case of `COc1cc(/C=C/C(=O)c2cc(Cl)c(O)cc2O)cc(OC)c1OC`, the inhibition [2] is reported as “Dose-dependent effect”, the inhibition [3] is reported as “Active” and the inhibition [4] is reported as “Active”. The inhibition [5] was “Dose-dependent effect”, the GI50 (NCI-H1975 [1]) was 48 µM and the inhibition (NCI-H1975 [1]) was “Dose-dependent effect”. For the same compound, the Activity (NCI-H1975 [6]) was “inactive”, the inhibition [7] was “Active” and the inhibition [8] was “Active”. For the same compound, the inhibition [9] was “Active”, the inhibition [10] was “Dose-dependent effect” and the inhibition [11] was “Active”. For the same compound, the inhibition [12] was “Dose-dependent effect”, the inhibition [13] was “Active” and the inhibition [14] was “Active”. For the same compound, the inhibition [15] was “Dose-dependent effect”.

In the case of `O=C(/C=C/c1ccc(O)cc1O)c1cc(Cl)c(O)cc1O`, the inhibition (NCI-H1975 [1]) is reported as “Dose-dependent effect”.

With `COc1ccc(/C=C/C(=O)c2cc(Cl)c(O)cc2O)c(OC)c1` the inhibition (NCI-H1975 [1]) was “Dose-dependent effect”.

`CCNC(=O)c1n[nH]c(-c2cc(Cl)c(O)cc2O)c1-c1ccc(OC)cc1` was tested, and the GI50 (NCI-H1975 [1]) was 1 µM.
